The source of these data is ChEMBL document CHEMBL3994579, “Synthesis and antibacterial activity of novel 3-O-descladinosylazithromycin derivatives” (2017).

Common to all, as to type: functional
The subject of assay [1] is Streptococcus pyogenes. In words: Antibacterial activity against erythromycin-susceptible Streptococcus pyogenes clinical isolate by broth microdilution method. A digest of the protocol: (§1)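 MICs were determined in vitro by broth microdilution following the NCCL-recommended method. Azithromycin and clarithromycin were run alongside as reference antibiotics on the same strain panel.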

Assay [2] deals with Streptococcus pneumoniae. In words: Antibacterial activity against erythromycin-resistant Streptococcus pneumoniae B1 expressing ermB gene by broth microdilution method. A digest of the protocol:
(§2)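 Broth microdilution per NCCL recommendation, read as minimal inhibitory concentration, run alongside azithromycin and clarithromycin references. Strains: S. pneumoniae B1 (erythromycin-resistant, ermB), A22072 (erythromycin-resistant, mefA), AB11 (erythromycin-resistant, erm and mef); S. aureus ATCC29213 ([…]); S. epidermidis clinical isolate (penicillin-resistant, not characterized).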

In a further assay the test system is Pseudomonas aeruginosa. Nature of the assay: Antibacterial activity against penicillin-susceptible Pseudomonas aeruginosa ATCC 27853 by broth microdilution method. A digest of the protocol: as §1
The test system of assay [3] is Staphylococcus aureus. In words: Antibacterial activity against erythromycin-susceptible Staphylococcus aureus ATCC 25923 by broth microdilution method. A digest of the protocol:
as §1

Assay [4] relates to Staphylococcus aureus. Nature of the assay: Antibacterial activity against […] Staphylococcus aureus ATCC 29213 by broth microdilution method. A digest of the protocol: as §2
In assay [5] the test system is Streptococcus pyogenes. In words: Antibacterial activity against erythromycin-resistant Streptococcus pyogenes R1 clinical isolate by broth microdilution method.
For assay [6], the system named is Streptococcus pyogenes. In words: Potency index, ratio of clarithromycin MIC to test compound MIC for erythromycin-resistant Streptococcus pyogenes R1 clinical isolate.
Assay [7] deals with Streptococcus pneumoniae. Nature of the assay: Antibacterial activity against erythromycin-resistant Streptococcus pneumoniae A22072 expressing mefA gene by broth microdilution method. Put shortly:
as §2

The subject of assay [8] is Streptococcus pyogenes. Nature of the assay: Potency index, ratio of azithromycin MIC to test compound MIC for erythromycin-resistant Streptococcus pyogenes R1 clinical isolate.
In assay [9] the test system is Streptococcus pneumoniae. In words: Antibacterial activity against erythromycin-resistant Streptococcus pneumoniae AB11 expressing ermB/mefA genes by broth microdilution method. Put shortly: as §2
Assay [10] has as its system Bacillus subtilis. In words: Antibacterial activity against erythromycin/penicillin-susceptible Bacillus subtilis ATCC 9372 by broth microdilution method. A digest of the protocol: as §1
In the next assay the test system is Escherichia coli. Nature of the assay: Antibacterial activity against penicillin-susceptible Escherichia coli ATCC 25922 by broth microdilution method. Put shortly: as §1
Assay [11] deals with Staphylococcus epidermidis. In words: Antibacterial activity against penicillin-resistant Staphylococcus epidermidis clinical isolate by broth microdilution method. A digest of the protocol:
as §2

In assay [12] the test system is Streptococcus pneumoniae. Nature of the assay: Potency index, ratio of clarithromycin MIC to test compound MIC for erythromycin-resistant Streptococcus pneumoniae B1 expressing ermB gene.
Assay [13] has as its system Streptococcus pneumoniae. Nature of the assay: Potency index, ratio of azithromycin MIC to test compound MIC for erythromycin-resistant Streptococcus pneumoniae B1 expressing ermB gene.
Assay [14] deals with Streptococcus pneumoniae. In words: Potency index, ratio of clarithromycin MIC to test compound MIC for erythromycin-resistant Streptococcus pneumoniae A22072 expressing mefA gene.
In assay [15] the test system is Streptococcus pneumoniae. Nature of the assay: Potency index, ratio of azithromycin MIC to test compound MIC for erythromycin-resistant Streptococcus pneumoniae AB11 expressing ermB/mefA genes.
Assay [16] concerns Staphylococcus epidermidis. In words: Potency index, ratio of azithromycin MIC to test compound MIC for penicillin-resistant Staphylococcus epidermidis clinical isolate.
The test system of assay [17] is Streptococcus pneumoniae. In words: Potency index, ratio of clarithromycin MIC to test compound MIC for erythromycin-resistant Streptococcus pneumoniae AB11 expressing ermB/mefA genes.
Assay [18] deals with Bacillus subtilis. Nature of the assay: Potency index, ratio of azithromycin MIC to test compound MIC for erythromycin/penicillin-susceptible Bacillus subtilis ATCC 9372.
In assay [19] the test system is Streptococcus pneumoniae. Nature of the assay: Potency index, ratio of azithromycin MIC to test compound MIC for erythromycin-resistant Streptococcus pneumoniae A22072 expressing mefA gene.

Each structure is given as a SMILES string. Converted amounts (≈) assume the structure as drawn.

`CCCCCCNC(=O)O[C@H]1[C@H](C)[C@@H](O[C@@H]2O[C@H](C)C[C@H](N(C)C)[C@H]2OC(C)=O)[C@](C)(O)C[C@@H](C)CN(C)[C@H](C)[C@H]2OC(=O)O[C@]2(C)[C@@H](CC)OC(=O)[C@@H]1C`: the MIC in the assay on Streptococcus pyogenes [1] stood at 4 mg/L (≈ 5.09 µM); in the assay on Streptococcus pneumoniae [2], 64 mg/L (≈ 81.4 µM); against Pseudomonas aeruginosa, 128 mg/L (≈ 163 µM); against Staphylococcus aureus [3], 16 mg/L (≈ 20.4 µM); with Staphylococcus aureus [4], 32 mg/L (≈ 40.7 µM); with Streptococcus pyogenes [5] it was 32 mg/L (≈ 40.7 µM). The minimal inhibitory concentration (MIC) with Streptococcus pneumoniae [7] stood at 64 mg/L (≈ 81.4 µM); with Streptococcus pneumoniae [9] it was 16 mg/L (≈ 20.4 µM); in the assay with Bacillus subtilis [10], 8 mg/L (≈ 10.2 µM); against Escherichia coli, 128 mg/L (≈ 163 µM); in assay [11], 16 mg/L (≈ 20.4 µM). Also, the Ratio with Streptococcus pyogenes [6] and in the assay with Streptococcus pyogenes [8] was 8 throughout.

In the case of `CC[C@H]1OC(=O)[C@H](C)[C@@H](OC(=O)Nc2ccccc2)[C@H](C)[C@@H](O[C@@H]2O[C@H](C)C[C@H](N(C)C)[C@H]2O)[C@](C)(O)C[C@@H](C)CN(C)[C@H](C)[C@H]2OC(=O)O[C@@]21C`, the Ratio with Streptococcus pneumoniae [12] came to 16; in the assay with Streptococcus pneumoniae [13] it was 16; in the assay with Streptococcus pyogenes [6], 32; with Streptococcus pyogenes [8], 32. For the same compound, the MIC in the assay on Streptococcus pyogenes [1] came to 0.25 mg/L (≈ 0.34 µM); with Streptococcus pneumoniae [2], 16 mg/L (≈ 21.7 µM); against Pseudomonas aeruginosa, 128 mg/L (≈ 174 µM); against Staphylococcus aureus [3], 2 mg/L (≈ 2.72 µM); in the assay on Staphylococcus aureus [4] it was 128 mg/L (≈ 174 µM); against Streptococcus pyogenes [5], 8 mg/L (≈ 10.9 µM). Moreover, the MIC against Streptococcus pneumoniae [7] amounted to 16 mg/L (≈ 21.7 µM); against Streptococcus pneumoniae [9], 16 mg/L (≈ 21.7 µM); against Bacillus subtilis [10], 4 mg/L (≈ 5.44 µM); in the assay with Escherichia coli, 128 mg/L (≈ 174 µM); in assay [11], 4 mg/L (≈ 5.44 µM).

As to `CCCCCCNC(=O)O[C@@H]1[C@@H](C)N(C)C[C@H](C)C[C@@](C)(O)[C@H](O[C@@H]2O[C@H](C)C[C@H](N(C)C)[C@H]2O)[C@@H](C)[C@H](OC(=O)Nc2ccc(OC)cc2)[C@@H](C)C(=O)O[C@H](CC)[C@@]1(C)O`, the Ratio is listed as 256 in the assay with Streptococcus pneumoniae [12]; 8 - 256 in the assay with Streptococcus pneumoniae [14]; 256 in the assay on Streptococcus pneumoniae [15]; 2 in assay [16]; 128 with Streptococcus pneumoniae [17]; 2 in the assay with Bacillus subtilis [18]. Further, the figures for the Ratio in the assay with Streptococcus pneumoniae [13] and with Streptococcus pneumoniae [19] were 256 and 8 - 256, respectively. Besides, the MIC in the assay on Streptococcus pyogenes [1] stood at 1 mg/L (≈ 1.15 µM); in the assay on Streptococcus pneumoniae [2] it was 1 mg/L (≈ 1.15 µM); with Pseudomonas aeruginosa, 128 mg/L (≈ 148 µM); against Staphylococcus aureus [3], 8 mg/L (≈ 9.23 µM); in the assay on Staphylococcus aureus [4], 128 mg/L (≈ 148 µM); in the assay with Streptococcus pyogenes [5] it was 32 mg/L (≈ 36.9 µM). Moreover, the MIC with Streptococcus pneumoniae [7] stood at 8 mg/L (≈ 9.23 µM); in the assay with Streptococcus pneumoniae [9] it was 1 mg/L (≈ 1.15 µM); in the assay with Bacillus subtilis [10] it was 0.5 mg/L (≈ 0.577 µM); against Escherichia coli it was 128 mg/L (≈ 148 µM); in assay [11] it was 0.125 mg/L (≈ 0.144 µM).
